Data published in ChEMBL document CHEMBL1125615, “A highly specific aldose reductase inhibitor, ethyl 1-benzyl-3-hydroxy-2(5H)-oxopyrrole-4-carboxylate, and its congeners” (J Med Chem, 1991).
Several values for one entry are separate records, joined by “and”; a condition that tells them apart may be missing. Equal entries are not always repeated. One block for each molecule: values may come before it.

Columns and labels:
[1] = Inhibitory activity measured against pig kidney aldehyde reductase using 3-pyridinecarboxaldehyde as substrate
In short: (§1)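 Purified rat lens aldose reductase and homogeneous pig kidney aldehyde reductase, assayed in 50 mM K phosphate pH 7.0 with 0.1 mM NADPH and 5 mM 3-pyridinecarboxaldehyde; substrate-started, NADPH loss at 340 nm over 12 min, 25 °C. IC50 by log linear regression; selectivity = aldehyde IC50 / aldose IC50.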

[2] = target: T1, Aldo-keto reductase family 1 member A1 (Sus scrofa, UniProt P50578); assay: (§2) Selectivity ratio measured as the IC50 ratio of aldehyde/aldose reductase values
T1 sequence (P50578 whole entry): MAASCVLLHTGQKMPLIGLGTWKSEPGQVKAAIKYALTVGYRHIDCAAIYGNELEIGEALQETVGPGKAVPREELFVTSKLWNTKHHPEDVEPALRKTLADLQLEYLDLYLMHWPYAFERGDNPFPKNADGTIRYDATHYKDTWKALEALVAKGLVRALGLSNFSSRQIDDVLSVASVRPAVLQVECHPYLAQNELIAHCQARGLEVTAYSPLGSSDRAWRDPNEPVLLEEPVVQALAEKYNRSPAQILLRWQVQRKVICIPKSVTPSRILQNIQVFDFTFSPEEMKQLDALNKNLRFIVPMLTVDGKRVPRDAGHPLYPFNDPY

[3] = target: T2, Aldo-keto reductase family 1 member B1 (Rattus norvegicus, UniProt P07943); assay: (§3) Inhibitory activity measured against rat lens aldose reductase using 3-pyridinecarboxaldehyde as substrate
[4] = target: T3, Aldo-keto reductase family 1 member B1 (Homo sapiens, UniProt P15121); assay: In vitro inhibition of human placental aldose reductase.
In short: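 Human placental aldose reductase, partly purified (placentae homogenized in 0.1 M K phosphate pH 7.0 with 5 mM 2-mercaptoethanol, spun 33000g, peak fractions pooled). Assay in 50 mM K phosphate pH 7.1 with 0.4 M ammonium sulfate, 0.067 mM NADPH, 1.0 mM DL-glyceraldehyde; enzyme set to 4 milliunits; NADPH oxidation at 340 nm, 25 °C, 10 min. IC50 by log linear regression.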

[5] = target: T3, Aldo-keto reductase family 1 member B1; assay: Inhibitory activity measured in vitro against human placental aldose reductase at a concentration of 10e-5 M
[6] = organism: Rattus norvegicus; assay: Percent inhibition of sorbitol accumulation in rat sciatic nerve was measured; type: functional
In short: (§4)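 Streptozotocin 85 mg/kg i.v. at 0 h to induce diabetes in rats; compound 100 mg/kg orally at 4, 7 and 24 h; killed at 27 h. Sorbitol in sciatic nerve or lens compared with untreated diabetic rats, n = 6 per group; Student's t test.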

[7] = target: T4, Aldo-keto reductase family 1 member A1 (Sus scrofa) (UniProt P50578); assay: Inhibitory activity measured against pig kidney aldehyde reductase using 3-pyridinecarboxaldehyde as substrate at 2e-4; conditions: concentration not given here
T4 sequence (whole entry): T1 sequence (P50578 whole entry)
In short: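 Pig kidney aldehyde reductase, purified to homogeneity, was tested at 2 × 10^-4 M inhibitor in 50 mM potassium phosphate pH 7.0 with 0.1 mM NADPH and 5 mM 3-pyridinecarboxaldehyde. The reaction was started with substrate, and NADPH loss was read at 340 nm for 12 min at 25 °C. The value is percent inhibition.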

[8] = Physicochemical property was determined; type: ADME
[9] = as §2
In short: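 Ratio of the pig kidney aldehyde reductase IC50 to the rat lens aldose reductase IC50. Both purified enzymes were assayed in 50 mM potassium phosphate pH 7.0 with 0.1 mM NADPH and 5 mM 3-pyridinecarboxaldehyde, started with substrate, reading NADPH loss at 340 nm for 12 min at 25 °C. IC50s came from log-linear regression.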

[10] = Physicochemical property was determined; b=could not be measured; type: ADME
[11] = organism: Rattus norvegicus; assay: Percent inhibition of sorbitol accumulation in rat lens was measured; type: functional, Lens of camera-type eye; in short: as §4
[12] = as §3; in short: as §1
[13] = target: T2, Aldo-keto reductase family 1 member B1; assay: Inhibition of rat lens aldose reductase was measured

Compound: O=C1NC(=O)C2(N1)c1ccccc1-c1ccc(F)cc12 (configuration not stated) [ALCONIL]
- Selectivity ratio [1]: 0.1
- IC50 [2]: 27 nM
- IC50 [3]: 300 nM

Compound: CCOC(=O)C1=C(O)C(=O)N(c2cccc3ccccc23)C1
- inhibition [5]: 36%

Compound: COc1ccc2c(C(=S)N(C)CC(=O)O)cccc2c1C(F)(F)F [TOLRESTAT]
- IC50 [3]: 29 nM

Compound: CCOC(=O)C1=C(O)C(=O)N(Cc2cccs2)C1
- IC50 [4]: 380 nM

Compound: CC1CN(Cc2ccccc2)C(=O)C1=O (configuration not stated)
- pKa [8]: 10.6

Compound: CCOC(=O)C1=C(O)C(=O)N(C2c3ccccc3-c3ccccc32)C1
- IC50 [4]: 300 nM

Compound: O=C(O)Cc1nn(Cc2ccc(Br)cc2F)c(=O)c2ccccc12 [PONALRESTAT]
- Selectivity ratio [1]: 71.4
- IC50 [2]: 2000 nM
- IC50 [3]: 28 nM

Compound: CC1(S(=O)(=O)O)CC(=O)c2ccccc2C1=O (configuration not stated) [MENADIONE SULFUROUS ACID]
- Selectivity ratio [1]: 6
- IC50 [2]: 490000 nM
- IC50 [3]: 82000 nM

Compound: CCOC(=O)C1=C(O)C(=O)N([C@H](C)c2ccccc2)C1
- IC50 [4]: 840 nM

Compound: CS(=O)(=O)C1CN(Cc2ccccc2)C(=O)C1=O (configuration not stated)
- pKa [8]: 5.1

Compound: CC(/C=C1\SC(=S)N(CC(=O)O)C1=O)=C\c1ccccc1
- IC50 [2]: 1500 nM

Compound: CCOC(=O)C1=C(O)C(=O)N([C@@H](C)c2ccccc2)C1
- IC50 [4]: 1200 nM

Compound: CCOC(=O)C1C(=O)C(=O)NC12CCOc1ccc(F)cc12 (configuration not stated)
- Selectivity ratio [9]: > 200
- IC50 [3]: 910 nM
- inhibition [7]: 11%

Compound: CCOC(=O)C1=C(O)C(=O)N(Cc2ccco2)C1
- IC50 [4]: 3300 nM

Compound: CCOC(=O)C1=C(O)C(=O)N(C2CCCCC2)C1
- inhibition [5]: 22%

Compound: CCCC(CCC)C(=O)O [VALPROATE SODIUM]
- Selectivity ratio [1]: 0.2
- IC50 [2]: 89000 nM
- IC50 [3]: 380000 nM

Compound: O=C1CCN(Cc2ccccc2)C1=O
- pKa [10]: Could not be measured

Compound: CC(C)(C)OC(=O)C1=C(O)C(=O)N(Cc2cccs2)C1
- Inhibition [6]: 37%
- inhibition [5]: 9%
- Inhibition [11]: 36%

Compound: CSC1CN(Cc2ccccc2)C(=O)C1=O (configuration not stated)
- pKa [8]: 7.3

Compound: CCOC(=O)C1=C(O)C(=O)N(CC2CCCCC2)C1
- inhibition [5]: 64%

Now from value to molecule, other results behind:

- IC50 [4]: 310 nM
Compound: CCOC(=O)C1=C(O)C(=O)N(Cc2ccc(Cl)cc2)C1

- IC50 [4]: 2600 nM
Compound: COC(=O)C1=C(O)C(=O)N(Cc2ccccc2)C1

- IC50 [4]: 260 nM
- inhibition [7]: 2%
Compound: CCOC(=O)C1=C(O)C(=O)N(Cc2ccccc2)C1
- Inhibition [6]: 51% and 42%

- IC50 [4]: 440 nM
Compound: CCOC(=O)C1=C(O)C(=O)N(Cc2ccccn2)C1

- IC50 [4]: 500 nM
Compound: CCOC(=O)C1=C(O)C(=O)N(Cc2ccc(Br)cc2)C1

- IC50 [4]: 1900 nM
Compound: CCCOC(=O)C1=C(O)C(=O)N(Cc2ccccc2)C1

- inhibition [5]: 27%
Compound: CC(C)(C)OC(=O)C1=C(O)C(=O)N(Cc2ccccc2)C1

- IC50 [4]: 410 nM
Compound: CCOC(=O)C1=C(O)C(=O)N(Cc2ccc(OC)cc2)C1

- inhibition [5]: 28%
Compound: CCOC(=O)C1=C(O)C(=O)N(c2ccccc2)C1

- IC50 [4]: 2500 nM
Compound: CCOC(=O)C1=C(O)C(=O)N(CCc2ccccc2)C1

- IC50 [4]: 2300 nM
Compound: CCOC(=O)C1=C(O)C(=O)N(Cc2ccccc2Cl)C1

- IC50 [4]: 2300 nM
Compound: CCOC(=O)C1=C(O)C(=O)N(Cc2cccc3ccccc23)C1

- IC50 [4]: 240 nM
Compound: CCOC(=O)C1=C(O)C(=O)N(Cc2ccc(Cl)c(Cl)c2)C1

- IC50 [4]: 200 nM
- Selectivity ratio [12]: > 1800
- IC50 [13]: 110 nM
- inhibition [7]: 9%
Compound: CCOC(=O)C1=C(O)C(=O)N(Cc2ccncc2)C1
- Inhibition [6]: 28%
